High-throughput results (PubChem BioAssay)
PGC1a acetyl up = compounds raising PGC1a acetylation signal, primary screen, PGC1a modulator project, cell-based, U2OS, AlphaScreen, signal-increasing mode | overnight | activation, % at 15.6 µM | 350,000 tested, 0.21% active | AID 651723, 2012;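 active = every replicate reaching activation of at least 50%, whatever the mean replicate activation; inconclusive = replicates that disagree or another doubt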;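 also: hits raise the AlphaScreen acetylation signal above neutral controls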
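System: Flag-PGC1a/GCN5 U2OS cells | Quantity: 7000 cells/well | Times: Overnight compound treatment, 37 °C | Measured by: AlphaScreen proximity luminescence, anti-acetyl-lysine antibody | Dosing: One concentration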
G6PC hep suppr = suppressors of forskolin-stimulated G6PC mRNA, dose response, PGC-1a acetylation activator project, cell-based, hepatocytes, RT-qPCR, cherry-picked samples; shares compounds with PGC1a acetyl up; primary mouse hepatocytes; G6PC suppression (normalized activity, % of positive control; higher = more suppression), % at 26 µM; 240 tested, under 10 active; AID 743463, 2014;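 active = dose curves showing G6PC suppression whose half-maximal dose is at most twice the top valid dose; inconclusive = flat curves with moderate negative activity, or unreliable fits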;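 also: G6PC expression relative to GAPDH housekeeping gene as delta delta Ct; 0% = median of neutral control wells and 100% = median of positive control wells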
PCK1 hep suppr = suppression of PCK1 mRNA in primary hepatocytes, dose response, PGC-1a acetylation activator project, cell-based, primary mouse hepatocytes, RT-qPCR, cherry-pick; forskolin-stimulated; PCK1 expression decrease, unspecified at 26 µM; shares compounds with PGC1a acetyl up; 230 tested, under 10 active; AID 743465, 2014;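 active = compounds lowering PCK1 expression whose fitted half-maximal concentration is at most twice the top tested dose; inconclusive = flat fit with moderate opposite-direction effect, or poor fit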;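 also: values are delta delta Ct of PCK1 relative to GAPDH; higher delta delta Ct means lower PCK1 expression so positive values indicate hits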
Hep PGC-1a down = suppression of PGC-1a mRNA in primary hepatocytes, dose response, PGC-1a acetylation activator project, cell-based, primary mouse hepatocytes, RT-qPCR, cherry-pick; 240 tested, under 10 active; shares compounds with PGC1a acetyl up; AID 743467, 2014; PGC-1a mRNA qPCR, forskolin; top dose 26 µM; max activity (PGC-1a expression decrease), %;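 active = compound lowering PGC-1a expression with fitted half-maximal concentration at most twice its top tested dose; inconclusive = flat curve with moderate opposite-direction effect, or poor fit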;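 also: 0% = neutral control wells median and 100% = positive control wells median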
* hit, by the source's call; ? = inconclusive; . = not tested or not shown; [ ] = another dose, or the depositor's remark. The list is a sample of the results.

SMILES	PGC1a acetyl up	G6PC hep suppr	PCK1 hep suppr	Hep PGC-1a down
O=C(c1ccco1)N1CCN(c2nnc(-c3ccccc3)c3ccccc23)CC1	?	43	18	?
CC1(C)CCCN(C(=O)N2c3ccccc3Sc3ccccc32)C1	?	-23	14	82
O=[N+]([O-])c1nn(-c2ccc(Cl)cc2)n(O)c1=NCc1ccncc1	-46	.	.	.
CCCc1cc2c(cc1N(C)S(=O)(=O)c1ccccc1)OCO2	?	18	152	117
CCNC(=O)NC(=O)COc1ccccc1C#N	-45	.	.	.
CCOC(=O)/C(=C\c1cccnc1)C(=O)c1cc(C(C)=O)c(Nc2ccccc2)s1	-84	.	.	.
COc1ccc(NCc2nnc(SCC(=O)Nc3cc(C)cc(C)c3)o2)cc1	-52	.	.	.
O=S(=O)(c1ccc(-c2ccccc2)cc1)N1C[C@@H]2N[C@H](C1)[C@@H]2c1ccc(-c2cccnc2)cc1	-55	.	.	.
Cn1ncc(N=Cc2ccccc2)c1C(N)=O	-48	.	.	.
CC(=O)c1ccc(NC(=O)N2CCc3ccccc3C2)cc1	269*	45	-13	45
COc1ccc(-c2cc(C(=O)N/N=C/c3cc(OC)c(OC)cc3OC)c3ccccc3n2)cc1	-45	.	.	.
CC(C)C(c1nnnn1Cc1ccccc1)N(Cc1ccco1)Cc1cccs1 (stereo not given)	91*	316	67	95
COC(=O)c1cc(S(=O)(=O)N2CCN(c3ccc(C(C)=O)cc3)CC2)c[nH]1	?	-40	-54	-28
Cc1ccc(-c2nnc(N3CCN(C(=O)COc4ccccc4)CC3)c3ccccc23)cc1	94*	360	.	121
COc1ccc2c3c([nH]c2c1)[C@@H](CO)N(C(=O)c1ccccc1)CC31CCN(S(=O)(=O)c2cccs2)CC1	-51	.	.	.
COc1ccc(CC2C(=O)NC(C)C(=O)N(C)C3Cc4ccc(cc4)Oc4cc(ccc4O)CC(C(=O)NC(C)C(=O)NC(C)C(=O)N2C)N(C)C3=O)cc1 (stereo not given)	-70	.	.	.
C=CCn1c(C)nnc1SCC(=O)NC1CC1	-50	.	.	.
CN1OC(COC(=O)c2ccccc2)CC1c1ccccc1 (stereo not given)	-49	.	.	.
O=C(Nc1ccc2c(c1)OCO2)C1CCN(c2ccc(S(=O)(=O)N3CCOCC3)cc2)CC1	-48	-45	0.28	41
CC(=O)Nc1ccc(NC(=O)CN(c2cc(Cl)ccc2Cl)S(C)(=O)=O)cc1	117*	36	.	69
Cc1cc(C)c2c(-n3cccc3)c(C(=O)NNS(=O)(=O)c3ccccc3)sc2n1	173*	.	.	?
O=C(Cn1nc(C(=O)O)c2ccccc2c1=O)Nc1cccc(Br)c1	-52	.	.	.
O=C(NN1c2ccccc2CCc2ccccc21)c1ccccc1Br	?	168	102	88
Cc1ccc(-n2nc3ccc(N)cc3n2)cc1	-52	.	.	.
O=S(=O)(Nc1nc2c(s1)CCCC2)c1ccc(F)cc1	-49	.	.	.
SMILES	PGC1a acetyl up	G6PC hep suppr	PCK1 hep suppr	Hep PGC-1a down
CCOC(=O)C1CCCN(S(=O)(=O)c2ccc3c(c2)NC(=O)CO3)C1 (stereo not given)	92*	-23	.	?
Cc1nnc(SCC(=O)N2CCC(c3noc4ccc(F)cc34)CC2)s1	-57	.	.	.
Nn1cnnc1N/N=C/c1ccc(Cl)c([N+](=O)[O-])c1	-53	.	.	.
Cc1cc(N2CCN(C)CC2)nc2ccc(NC(=S)N3CCN(c4cccc(Cl)c4)CC3)cc12	-48	.	.	.
CSc1nsc(SC)c1NC(=O)Nc1ccccc1C	-103	-16	21	56
Cc1[nH]c2ccccc2c1C(=O)/C=C/c1ccccc1	-71	.	.	.
CO[C@@H](C(=O)N(C)C[C@H]1OCc2ccccc2-c2c(n(C)c3ccccc23)C(=O)N([C@H](C)CO)C[C@H]1C)c1ccccc1	72*	8	32	79
CCOc1ccc(S(N)(=O)=O)cc1-c1nc2c(C(C)(C)C)nn(C)c2c(=O)[nH]1	-50	.	.	.
Cc1c(OCc2ccc(C(=O)O)cc2)ccc2c(-c3ccccc3)cc(=O)oc12	-44	24	45	54
Cc1nonc1NC(=O)CSc1nc(C2CCCCC2)nc2ccccc12	-55	.	.	.
Cc1ccc(CN(CC(O)COc2cccc3[nH]cc(C)c23)C(C)(C)C)cc1 (stereo not given)	90*	469	301	165
Cc1ccccc1Cn1nc(C)c(NC(=O)c2cc(-c3cccs3)on2)c1C	-47	.	.	.
CCOc1ccc(N(C)S(=O)(=O)c2cc(-c3cc(C)no3)ccc2C(C)C)cc1	65*	.	.	?
COc1ccc(Cl)cc1NC(=O)CN1CCC(n2nnc3cc(C)ccc32)CC1	-51	.	.	.
CC(C)CCCCCCCCCCCCC(=O)NCC(=O)NC1C(O)C(O)C(Nc2ncnc3nc[nH]c23)OC1C(O)CO (stereo not given)	-96	.	.	.
